SMILES strings stand for the structures.

The IC50 is the concentration that gives 50% inhibition. Read a high IC50 as lower potency.

The subject of one assay is K562. Description: Cytotoxicity against human K562 cells after 48 hrs by MTT assay. Type of assay: functional, cell-based. The following applies: K562, 48 h. Put shortly:
(§1)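 MTT viability assay: cells exposed to compound for 48 h, MTT in RPMI-1640 added for a further 4 h at 37 °C, formazan dissolved in DMSO, absorbance at 570 nm. Triplicate wells, three independent experiments; IC50 (50% viability inhibition) computed by dose-effect analysis and reported as mean of three experiments. CA-4 as positive control.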
For orientation: Formazan colour is commonly taken as a measure of viable cells.

The nature of assay [1]: Cytotoxicity against human ECA109 cells after 48 hrs by MTT assay. Type of assay: functional, cell-based. The following applies: ECa-109, 48 h. Put shortly: as §1
The next assay concerns A549. Put plainly: Cytotoxicity against human A549 cells after 48 hrs by MTT assay. The assay is classed as functional, cell-based. The settings on record: A549, 48 h. Put shortly:
as §1

Assay [2] deals with SMMC-7721. Description: Cytotoxicity against human SMMC7721 cells after 48 hrs by MTT assay. The following applies: SMMC-7721, 48 h. Type of assay: functional, cell-based. Put shortly:
as §1

Another assay concerns PC-3. Put plainly: Cytotoxicity against human PC3 cells after 48 hrs by MTT assay. The assay is classed as functional, cell-based. The following applies: PC-3, 48 h. Put shortly:
as §1

Assay [3] can be described thus: Inhibition of bovine tubulin polymerization by fluorescent plate reader analysis. More on the design: species or system Bos taurus.
The test system of assay [4] is SMMC-7721. Put plainly: Cell cycle arrest in human SMMC7721 cells assessed as accumulation at G2/M phase at 0.1 uM after 24 hrs by propidium iodide staining-based FACS analysis. Type of assay: functional. Put shortly: (§2)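 SMMC-7721 cells (5 × 10⁴/mL) exposed 24 h to graded concentrations (0.01–1.0 µM) alongside DMSO and CA-4 controls; washed twice in PBS, fixed in 75% ethanol at −20 °C, RNase-treated at 37 °C for 0.5 h, stained with propidium iodide at 4 °C for 15 min, then analysed by flow cytometry for G2/M and S fractions.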
(In flow cytometry, cells or beads pass a laser one at a time.)

For assay [5], the system named is SMMC-7721. Description: Cell cycle arrest in human SMMC7721 cells assessed as accumulation at S phase at 0.1 uM after 24 hrs by propidium iodide staining-based FACS analysis. Type of assay: functional. Put shortly:
as §2

For assay [6], the system named is SMMC-7721. Description: Cell cycle arrest in human SMMC7721 cells assessed as accumulation at G2/M phase at 1 uM after 24 hrs by propidium iodide staining-based FACS analysis. Type of assay: functional. Put shortly:
as §2

Assay [7] deals with SMMC-7721. Put plainly: Cell cycle arrest in human SMMC7721 cells assessed as accumulation at S phase at 1 uM after 24 hrs by propidium iodide staining-based FACS analysis. The assay is classed as functional. Put shortly:
as §2

The test system of assay [8] is SMMC-7721. Description: Induction of apoptosis in human SMMC7721 cells at 0.1 uM after 48 hrs. The assay is classed as functional.
For assay [9], the system named is SMMC-7721. Description: Induction of apoptosis in human SMMC7721 cells at 0.5 uM after 48 hrs. The assay is classed as functional.
For assay [10], the system named is SMMC-7721. Put plainly: Induction of apoptosis in human SMMC7721 cells at 1 uM after 48 hrs. Type of assay: functional.

For the compound `COc1ccc(/C=C\c2cc(OC)c(OC)c(OC)c2)cc1O` [COMBRETASTATIN A4], the 50% inhibitory concentration (IC50) with K562 amounted to 0.046 µM; in [1] it was 4.5 µM; with A549, 0.42 µM; in the assay on SMMC-7721 [2], 3.22 µM; in the assay with PC-3, 5.4 µM.
The matching figures for `COc1cc(-c2noc(N)c2-c2cc(OC)c(OC)c(OC)c2)cc(OC)c1OC`: 3.65 µM, over 50 µM, over 50 µM, over 50 µM and over 50 µM.
With `COc1ccc(-c2noc(N)c2-c2cc(OC)c(OC)c(OC)c2)cc1O`, the IC50 (in [1]; in the assay on A549; in the assay on PC-3) was over 50 µM each time.
Take `COc1ccc(-c2noc(N)c2-c2cc(OC)c(OC)c(OC)c2)cc1OC`: the half-maximal inhibitory concentration (IC50) with K562 is 1.4 µM; in assay [1], 1.66 µM; in the assay with A549, over 50 µM; with SMMC-7721 [2], over 50 µM; in the assay on PC-3, over 50 µM.
In the case of `COc1ccc(-c2c(-c3cc(OC)c(OC)c(OC)c3)noc2N)cc1`, the IC50 with K562 was 0.04 µM; in assay [1] it was 5.84 µM; in the assay on A549, 4.49 µM; in the assay on SMMC-7721 [2], 12 µM; with PC-3, 3.03 µM; in assay [3] it was 1.8 µM.
As to `COc1ccc(-c2noc(N)c2-c2cc(OC)c(OC)c(OC)c2)cc1`, the IC50 in the assay on K562 came to 0.022 µM; in [1] it was 9.82 µM; in the assay on A549, 21.8 µM; with SMMC-7721 [2] it was 39.8 µM; in the assay on PC-3, 15 µM.
Take `COc1cc(-c2noc(NC(C)=O)c2-c2cc(OC)c(OC)c(OC)c2)cc(OC)c1OC`: the half-maximal inhibitory concentration (IC50) worked out at 3.97 µM with K562; 13.9 µM in [1]; 21.1 µM in the assay on A549; 24.6 µM in the assay on SMMC-7721 [2]; 14.9 µM in the assay on PC-3.
The matching figures for `COc1cc(-c2noc(NC(C)=O)c2-c2ccc(Cl)cc2)cc(OC)c1OC`: 3.62 µM, 9.53 µM, 24.9 µM, over 50 µM and 1.91 µM.
`COc1ccc(-c2c(-c3cc(OC)c(OC)c(OC)c3)noc2N)cc1OC`: the 50% inhibitory concentration (IC50) in the assay on K562 was 1.27 µM; in assay [1] it was 20.6 µM; in the assay on A549 it was over 50 µM; in the assay on SMMC-7721 [2], over 50 µM; with PC-3, 21.1 µM.
Regarding `COc1ccc(-c2noc(NC(C)=O)c2-c2cc(OC)c(OC)c(OC)c2)cc1`, the concentration for half-maximal inhibition (IC50) in the assay with K562 is 1 µM; in [1], over 50 µM; with A549 it was over 50 µM; in the assay on SMMC-7721 [2] it was over 50 µM; with PC-3, over 50 µM.
As to `COc1ccc(-c2c(-c3cc(OC)c(OC)c(OC)c3)noc2NC(C)=O)cc1OC`, the IC50 with K562 was 3.71 µM; in assay [1] it was 17.7 µM; in the assay with A549, 19.8 µM; in the assay on SMMC-7721 [2], 46.3 µM; in the assay with PC-3, over 50 µM.
For the compound `COc1ccc(-c2c(-c3cc(OC)c(OC)c(OC)c3)noc2NC(C)=O)cc1`, the IC50 with K562 is 0.38 µM; in assay [1], 10.8 µM; in the assay with A549, 10.7 µM; in the assay with SMMC-7721 [2], over 50 µM; with PC-3 it was over 50 µM.
Take `COc1cc(-c2noc(N)c2-c2ccc(Cl)cc2)cc(OC)c1OC`: the half-inhibitory concentration (IC50) with K562 is 0.64 µM; in [1] it was over 50 µM; in the assay with A549, over 50 µM; in the assay on SMMC-7721 [2], over 50 µM; in the assay with PC-3 it was over 50 µM.
As for `COc1ccc(-c2noc(NC(C)=O)c2-c2cc(OC)c(OC)c(OC)c2)cc1OC`, the IC50 is 8.75 µM in the assay on K562; over 50 µM in assay [1]; over 50 µM with A549; over 50 µM in the assay with SMMC-7721 [2]; over 50 µM with PC-3.
Regarding `COc1ccc(-c2noc(NC(C)=O)c2-c2cc(OC)c(OC)c(OC)c2)cc1O`, the IC50 (in [1]; with A549; with PC-3) was over 50 µM throughout.
For the compound `COc1ccc(-c2c(-c3cc(OC)c(OC)c(OC)c3)noc2N(C(C)=O)C(C)=O)cc1OC`, the 50% inhibitory concentration (IC50) with K562 was 4.29 µM; in assay [1] it was over 50 µM; in the assay on A549 it was over 50 µM; in the assay with SMMC-7721 [2], over 50 µM; with PC-3, over 50 µM.
As to `COc1ccc(-c2c(-c3cc(OC)c(OC)c(OC)c3)noc2N(C(C)=O)C(C)=O)cc1`, the concentration for half-maximal inhibition (IC50) was 0.068 µM in the assay on K562; 0.39 µM in [1]; 0.43 µM in the assay with A549; 1.36 µM in the assay on SMMC-7721 [2]; 0.36 µM with PC-3; 2.1 µM in assay [3]. Also, the Activity in the assay on SMMC-7721 [4] amounted to 41.5%; in the assay with SMMC-7721 [5], 50.4%; with SMMC-7721 [6], 70%; in the assay on SMMC-7721 [7] it was 24.3%; with SMMC-7721 [8] it was 37%; with SMMC-7721 [9], 70%. For the same compound, the Activity in the assay on SMMC-7721 [10] is 72%.
As for `COc1cc(-c2noc(N(C(C)=O)C(C)=O)c2-c2ccc(Cl)cc2)cc(OC)c1OC`, the IC50 in the assay with K562 is 3.96 µM; in assay [1], 39.8 µM; in the assay with A549, over 50 µM; in the assay on SMMC-7721 [2] it was over 50 µM; in the assay on PC-3, 2.63 µM.
On to `COc1ccc(-c2noc(NC(C)=O)c2-c2cc(OC)c(OC)c(OC)c2)cc1OCc1ccccc1`, for which the half-maximal inhibitory concentration (IC50) (in assay [1]; in the assay with A549; in the assay with PC-3) was over 50 µM throughout.
As to `COc1ccc(-c2noc(N)c2-c2cc(OC)c(OC)c(OC)c2)cc1OCc1ccccc1`, the IC50 is over 50 µM in [1], 38.2 µM with A549 and over 50 µM in the assay on PC-3.

For the origin of these results see ChEMBL document CHEMBL1152533, “Synthesis and biological evaluation of 3,4-diaryl-5-aminoisoxazole derivatives” (Bioorg Med Chem, 2009).
